The values that follow come from ChEMBL document CHEMBL4396895, “Identification and Optimization of Novel Cathepsin C Inhibitors Derived from EGFR Inhibitors” (J Med Chem, 2019).

Molecules are shown by their SMILES. Activity calls are given as the source filed them. No cut-off for these calls is given here. Where only a bound is given, the exact number is not on record here.

The test system of series [1] is Mus musculus. As to the kind of experiment: In vivo inhibition of CatC in po dosed C57BL/6 mouse bone marrow assessed as reduction in proteinase 3 activation administered twice daily for 6 days using aminobenzoyl-Val-Ala-Asp-Cys-Ala-Asp-Gln-ethylenediamine 2,4-dinitrophenyl as substrate measured up to 90 mins by fluorescence assay. The format is functional, organism-based. An outline of the steps:
(§1)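 C57BL/6 mice (20−25 g; n = 10 per group) received oral doses twice daily at 6.7, 20 or 60 mg/kg for 6 days. The vehicle group got 0.5% Methocel and 0.1% Tween-80 in 100 mM citrate buffer, pH 3. Blood was drawn by eye puncture 14 h after the last dose. Bone marrow was flushed from femurs and tibias with ice-cold RPMI 1640. Cells were lysed in 50 mM Tris pH 7.4, 750 mM NaCl, 1% Triton X-100, sonicated on ice and stored at −80 °C. Lysates were diluted by protein content, with blood diluted 5-fold more than marrow. Kinetics were followed for up to 90 min. Results are % of the vehicle mean.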

In series [2] the test system is Mus musculus. As to the kind of experiment: In vivo inhibition of CatC in C57BL/6 mouse blood at 20 mg/kg, po single dose using Gly-Phe-AFC as substrate measured 15 mins post dose for up to 90 mins by fluorescence assay relative to control. The conditions noted are these: C57BL/6, Blood.
For series [3], the system named is Mus musculus. The series can be described thus: In vivo inhibition of CatC in po dosed C57BL/6 mouse bone marrow assessed as reduction in CatG activation administered twice daily for 6 days using N-succinyl-Ala-Ala-Pro-Phe-pNA as substrate measured up to 90 mins by fluorescence assay. The format is functional, organism-based. In outline: as §1
Series [4] deals with Mus musculus. The series can be described thus: In vivo inhibition of CatC in po dosed C57BL/6 mouse blood administered twice daily for 6 days using Gly-Phe-AFC as substrate measured up to 90 mins by fluorescence assay. It is filed as functional, organism-based. In outline: as §1
In a further series the target is Procathepsin L (Homo sapiens, UniProt P07711). As to the kind of experiment: Inhibition of recombinant human C-terminal His6-tagged cathepsin L (Glu113 to Val333 and Ala114 to Val333 residues) expressed in mouse myeloma cells using Z-Leu-Arg-AMC as substrate preincubated for 30 mins followed by substrate addition and measured after 30 mins. In outline: (§2)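 Recombinant human cathepsin was preincubated with compound for 30 min at RT, then reacted with substrate for 30 min. CatB and CatL were read with Z-Leu-Arg-AMC (Ex 380/Em 460 nm). CatS was read with MCA-Arg-Pro-Lys-Pro-Val-Glu-Nva-Trp-Arg-Lys(DNP)-NH2 (Ex 320/Em 405 nm). E-64 served as inhibitor control.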

Series [5] is described as follows: Oral bioavailability in C57BL/6 mouse at 10 mg/kg by LC-MS/MS analysis. It is filed as ADME, organism-based. The following applies: in vivo. An outline of the steps: (§3)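 Male C57BL/6 mice (n = 3) were dosed with a single IV dose of 2 mg/kg or an IP or PO dose of 10 mg/kg. Vehicle: 0.5% Methocel and 0.1% Tween-80 in citrate buffer, pH 3. Blood was drawn by eye puncture at several time points and analysed by LC-MS/MS. Parameters came from noncompartmental analysis of individual animals and are reported as means.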

Series [6] in a line: Tmax in C57BL/6 mouse at 10 mg/kg, ip by LC-MS/MS analysis. The format is ADME, organism-based. The following applies: in vivo. In outline: as §3
The subject of series [7] is Mus musculus. The series can be described thus: Protection against C57BL/6 mouse model of caerulein-induced acute pancreatitis assessed as reduction in CatC activity at 20 mg/kg, po pretreated twice daily for 6 days followed by caerulein-challenge at 1 hr interval for 8 hrs and measured 1 hr post-last caerulein-challenge.
Series [8] concerns Mus musculus. As to the kind of experiment: In vivo inhibition of CatC in po dosed C57BL/6 mouse blood assessed as reduction in proteinase 3 activation administered twice daily for 6 days using aminobenzoyl-Val-Ala-Asp-Cys-Ala-Asp-Gln-ethylenediamine 2,4-dinitrophenyl as substrate measured up to 90 mins by fluorescence assay. The format is functional, organism-based. In outline:
as §1

Series [9] in a line: Intrinsic clearance in human liver microsomes assessed per mg protein measured after 60 mins in presence of NADPH by LC-MS/MS analysis. The format is ADME, Microsome. The following applies: read-out: CLH.
Series [10] is described as follows: AUC infinity in C57BL/6 mouse at 10 mg/kg, ip by LC-MS/MS analysis. It is filed as ADME, organism-based. More on the design: dose 10 mg/kg, route intraperitoneal, time infinity. The following applies: in vivo. An outline of the steps: as §3
The test system of series [11] is Mus musculus. As to the kind of experiment: In vivo inhibition of CatC in po dosed C57BL/6 mouse blood assessed as reduction in CatG activation administered twice daily for 6 days using N-succinyl-Ala-Ala-Pro-Phe-pNA as substrate measured up to 90 mins by fluorescence assay. It is filed as functional, organism-based. In outline: as §1
Series [12] can be described thus: Half life in C57BL/6 mouse at 10 mg/kg, po by LC-MS/MS analysis. The following applies: in vivo. The format is ADME, organism-based. In outline:
as §3

The target of series [13] is Epidermal growth factor receptor (Homo sapiens, UniProt P00533). The series can be described thus: Inhibition of EGFR (unknown origin) up to 10 uM using biotin-labelled peptide as substrate preincubated for 2 hrs followed by substrate addition and measured after 30 mins by HTRF FRET assay. In outline:
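EGFR WT was used at 0.1 nM final in 50 mM HEPES pH 7.0, 0.02% NaN3, 0.01% BSA, 0.1 mM orthovanadate, 10 mM MgCl2, 2.5 mM DTT, 6.25 nM SEB. It was preincubated with compound for 2 h. Biotin-peptide (1.4 μM) and ATP (20 μM) were then added for 30 min at RT. Read-out was HTRF/TR-FRET (Ex 320, Em 615/665 nm) with a sigmoidal curve fit.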

Another series addresses Dipeptidyl peptidase 1 (Homo sapiens, UniProt P53634). As to the kind of experiment: Inhibition of CatL-activated recombinant human C-terminal His10-tagged cathepsin C (25 to 463 residues) expressed in mouse myeloma cells using Gly-Phe-AFC as substrate preincubated for 3 hrs followed by substrate addition and measured after 60 mins. It is filed as cell-free. In outline:
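Activated rhCatC was diluted to 4.4 nM in 25 mM MES, 50 mM NaCl, 5 mM DTT, 0.01% Triton X-100, pH 6.0. It was preincubated with compound (added in 10% DMSO) for 3 h at RT. Gly-Phe-AFC was then added to 100 μM final and read as fluorescence after 60 min. IC50 came from a sigmoidal nonlinear fit; values are means of at least two experiments.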

Another series addresses Cathepsin S (Homo sapiens, UniProt P25774). As to the kind of experiment: Inhibition of recombinant human C-terminal polyhistidine-tagged cathepsin S (Met1 to Ile331 residues) expressed in HEK293 cells using MCA-Arg-Pro-Lys-Pro-Val-Glu-NVAL-Trp-Arg-Lys(DNP)-NH2 as substrate preincubated for 30 mins followed by substrate addition and measured after 30 mins. An outline of the steps:
as §2

The test system of series [14] is Mus musculus. As to the kind of experiment: In vivo inhibition of CatC in po dosed C57BL/6 mouse bone marrow assessed as reduction in neutrophil elastase activation administered twice daily for 6 days using methoxysuccinyl-Ala-Ala-Pro-Val-AMC as substrate measured up to 90 mins by fluorescence assay. It is filed as functional, organism-based. An outline of the steps: as §1

A further series concerns the target Cytochrome P450 2D6 (Homo sapiens, UniProt P10635). The series can be described thus: Inhibition of CYP2D6 (unknown origin). It is filed as ADME. In outline: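 Tested against recombinant human cytochrome P450 isoforms 1A2, 2D6, 3A4, 2C9 and 2C19.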
Series [15] in a line: Bioavailability in C57BL/6 mouse at 10 mg/kg, ip by LC-MS/MS analysis. It is filed as ADME, organism-based. The following applies: in vivo. An outline of the steps:
as §3

For the compound `C=CC(=O)Nc1cc(Oc2nc(Nc3ccc(N4CCN(C)CC4)cc3OC)ccc2N2CCCCC2)ccc1C`, the inhibition entry in the series with Mus musculus [1], in the series on Mus musculus [3], with Mus musculus [4], with Mus musculus [8], in the series on Mus musculus [11] and with Mus musculus [14] was “Dose-dependent effect” in each case. At 20 mg/kg the inhibition in vivo in the series on Mus musculus [2] was 75%. Also, the half-maximal inhibitory concentration (IC50) is 3 to 10 µM on Procathepsin L, 0.017 to 0.0173 µM on Dipeptidyl peptidase 1, over 10 µM on Cathepsin S and over 10 µM against Cytochrome P450 2D6. Besides, the bioavailability is 22.3% in series [5] and 20.3% in [15]. For the same compound, the Tmax in series [6] worked out at 0 h. The outcome with Mus musculus [7] was Active. For the same compound, the microsomal CLint in [9] stood at 1.8 µL/min/mg. Moreover, in series [10], the area under the curve AUC(0-inf) worked out at 1240 ng·h/mL. Also, the half-life in [12] was 3.06 h. Also, the inhibition result in series [13] is “inactive”.
